GRK2 inh: blocks RNA aptamer binding to human GRK2; P25098; bead flow cytometry, FAM-aptamer displacement from GRK2; inhibition of aptamer binding, % at 10 µM; 0.59% of 330,000 active; AID 488847;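 active = inhibition of aptamer binding above 40%, roughly 3 SD of noise, on plates passing a quality check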;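 also: median bead fluorescence of bound FAM aptamer so fluorescent compounds give negative values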
STEP inh: blocks human striatal-enriched tyrosine phosphatase; P54829; recombinant STEP, OMFP fluorogenic substrate, fluorescence; inhibition, % at 20 µM; 0.25% of 360,000 active;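 active = inhibition at 20 µM, scaled per plate between control wells, above about 37%, limit read from the data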;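 also: 0% = DMSO with enzyme and substrate and 100% = substrate only without enzyme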
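Measure: Control-normalized % inhibition with plate pattern correction | Test system: STEP phosphatase, cell-free reaction | Medium: pH 6.0 Bis-Tris with DTT and Tween 20 | Technique: Fluorescence, 480/540 nm | Times: Reaction 20 min, ambient temperature | Doses: Single compound dose of 20 µM, 1% DMSO final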
SUMO1 PPI mod: modulators of human SUMO1-mediated protein-protein interactions. P63165. SUMO1 binding to a labelled peptide, TR-FRET, 1 h. AID 602429. inhibition, % at 20 µM. 0.33% of 360,000 active; in the data active = inhibition above about 37%
LMPTP block: blocks human LMPTP phosphatase. P24666. recombinant LMPTP-A, OMFP fluorogenic substrate, fluorescence intensity. inhibition, % at 20 µM. 0.22% of 360,000 active. AID 651560;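 active = compounds that cut the enzyme signal by at least half of the control window in the single-dose screen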;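 also: plate controls were DMSO wells with enzyme plus substrate for no effect and substrate without enzyme for full effect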
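Assay system: LMPTP-A enzyme. Input: 0.625 nM LMPTP-A final. Probe or stimulus: 400 µM OMFP. Compound dosing: single 20 µM dose. Schedule: 50 min dark incubation at room temperature. Detection: fluorescence intensity of OMFP turnover product. Read-out: percent inhibition versus substrate-only and uninhibited controls. Benchmarks: no-enzyme low control, uninhibited high control.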
Scp1 inh: Scp-1 (human) phosphatase inhibition. Q9GZU7. Recombinant Scp1, phosphopeptide, malachite green phosphate absorbance. inhibition, % at 20 µM. 0.88% of 340,000 active. AID 493091;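 active = inhibition above about 50% at 20 µM, limit read from the data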;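 also: plate controls were DMSO wells with enzyme for no effect and wells lacking enzyme for full effect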
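Times: enzyme reaction 45 min at room temperature, colour 5 min, stabilisation 30 min. Material: SCP-1 catalytic fragment, aa 76-261. Medium: Acidic Tris acetate buffer with magnesium and detergent. Signal: colorimetric free-phosphate detection, absorbance 630 nm. Read-out basis: % inhibition of SCP-1 phosphate liberation. Reagent: Phosphorylated 17-residue peptide substrate.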
DNMT1 inh: blocks human DNA methyltransferase DNMT1; inhibition (reported as % activation of signal), % at 10 µM; 0.83% of 360,000 active; DNMT1 molecular beacon, Hinp1I cleavage, fluorescence; AID 588458; P26358; in the data active = inhibition above about 50%
Target sequence (P26358 504-1616 limits assumed): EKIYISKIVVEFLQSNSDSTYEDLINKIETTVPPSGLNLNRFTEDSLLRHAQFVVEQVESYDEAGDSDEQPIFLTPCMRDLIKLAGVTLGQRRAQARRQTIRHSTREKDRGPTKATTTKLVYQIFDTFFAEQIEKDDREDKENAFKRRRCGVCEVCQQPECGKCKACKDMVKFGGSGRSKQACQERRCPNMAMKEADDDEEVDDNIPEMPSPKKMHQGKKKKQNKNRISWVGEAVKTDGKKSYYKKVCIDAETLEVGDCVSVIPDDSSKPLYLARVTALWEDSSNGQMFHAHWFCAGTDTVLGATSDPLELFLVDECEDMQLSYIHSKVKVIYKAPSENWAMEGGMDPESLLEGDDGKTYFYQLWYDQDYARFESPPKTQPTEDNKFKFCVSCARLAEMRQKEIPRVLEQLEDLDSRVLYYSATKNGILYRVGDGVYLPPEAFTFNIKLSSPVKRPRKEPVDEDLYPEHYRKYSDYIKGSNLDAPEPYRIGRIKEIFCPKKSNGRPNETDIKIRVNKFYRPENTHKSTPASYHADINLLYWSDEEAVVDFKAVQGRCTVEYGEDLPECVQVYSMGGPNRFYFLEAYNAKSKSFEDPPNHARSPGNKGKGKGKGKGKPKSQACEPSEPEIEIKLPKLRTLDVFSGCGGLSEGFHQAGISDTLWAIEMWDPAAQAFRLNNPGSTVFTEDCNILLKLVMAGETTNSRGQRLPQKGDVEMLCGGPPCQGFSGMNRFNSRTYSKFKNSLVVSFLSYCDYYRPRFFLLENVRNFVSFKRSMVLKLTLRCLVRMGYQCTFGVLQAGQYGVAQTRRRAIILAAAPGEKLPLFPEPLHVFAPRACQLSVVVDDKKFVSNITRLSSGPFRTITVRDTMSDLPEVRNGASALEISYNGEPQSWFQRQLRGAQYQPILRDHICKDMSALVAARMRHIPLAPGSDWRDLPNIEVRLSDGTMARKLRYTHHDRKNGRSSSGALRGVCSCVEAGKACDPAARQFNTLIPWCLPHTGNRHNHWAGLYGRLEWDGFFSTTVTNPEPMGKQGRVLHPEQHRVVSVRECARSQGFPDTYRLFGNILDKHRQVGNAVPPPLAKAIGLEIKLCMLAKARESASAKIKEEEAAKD
GRK2 CP1: human GRK2 inhibition confirmation, cherry pick 1; aptamer displacement, % at 10 µM; bead-bound GRK2, FAM-aptamer displacement, flow cytometry; 4% of 2,000 active; AID 504451; shares compounds with GRK2 inh;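 active = aptamer displacement above 40%, near three times the noise of non-fluorescent compounds, on plates passing quality checks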;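 also: negative values mostly reflect intrinsic compound fluorescence rather than true enhancement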
FAM quench CP1: quenches fluorescent RNA aptamer, GRK2 hit artifact. fluorescence response (% of DMSO), % at 10 µM. 2,000 tested, under 10 active. Carboxyfluorescein RNA aptamer on beads, flow cytometry quenching; active compounds read low. shares compounds with GRK2 inh;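 active = compounds that quench the bead-bound fluorescent RNA probe, cutting fluorescence to under half of the solvent control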;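 also: counterscreen run without GRK2 so only probe quenching by compound is measured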
GRK2 CP2: confirmation of human GRK2 inhibitors binding RNA aptamer site | 360 tested, under 10 active | shares compounds with GRK2 inh | bead-bound GRK2, FAM-aptamer displacement, flow cytometry | inhibition of aptamer binding, % at 10 µM | AID 504782;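 active = inhibition of aptamer binding above 40%, about triple the noise seen with nonglowing compounds, on plates passing quality control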;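 also: negative values mostly come from compounds that fluoresce themselves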
FAM quench CP2: aptamer fluorescence quenching in GRK2 counter-screen; shares compounds with GRK2 inh; carboxyfluorescein RNA aptamer beads, flow cytometry quenching; active compounds read low; fluorescence response vs DMSO, % at 10 µM; 360 tested, under 10 active;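 active = response vs DMSO under 50%, meaning signal dropped by over half, treated as fluorescence quencher; inconclusive = no clear call, values can overlap the other calls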;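 also: labelled aptamer on streptavidin beads without GRK2 as a quench counter-screen; 100% = bead fluorescence of DMSO wells and lower means quenching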
The depositor's hits bear a star; ? = inconclusive; . = no result shown. A selection: hits, their analogues and other compounds. The true share with any hit is near 2.1%.

SMILES	GRK2 inh	STEP inh	SUMO1 PPI mod	LMPTP block	Scp1 inh	DNMT1 inh	others
CCc1cccc(C)c1NC(=O)CC1Oc2ccc(C)cc2NC1=O (stereo not given)	49*	-3	8	-2	1	3	GRK2 CP2=0;FAM quench CP2=101
O=C(Cn1cc(C(F)(F)F)ccc1=O)N1CCc2ccccc21	3	-3	2	1	-4	2
Cc1cccc(NC2=C(Cl)C(=O)OC2OC(C)C)c1 (stereo not given)	0	-2	2	-4	-1	-3
COc1ccccc1NC(=S)N1CCCCCC1	0	1	2	0	-2	3
CCOc1ccc(CNC(=O)c2cccc(NC(=O)C3=C(C)OCCS3)c2)cc1	0	1	4	-3	-5	-4	GRK2 CP1=0;FAM quench CP1=99
C=C(c1ccccc1O)n1ccnc1	0	-3	-4	0	3	1
COc1ccc(Cc2nnc(SC)[nH]c2=O)cc1OC	51*	1	42*	-1	-5	1	GRK2 CP1=-1;FAM quench CP1=98
S=C(N=Nc1ccccc1)NNc1ccccc1	42*	-1	-25	2	-3	-5	GRK2 CP1=-5;FAM quench CP1=98
O=C(c1ccc(-c2ccccc2)c(F)c1)C1CCCN(CCCn2cccn2)C1 (stereo not given)	0	2	0	0	-14	0	GRK2 CP1=-5;FAM quench CP1=100
COC(=O)CCC(=O)Nc1ccc(S(=O)(=O)Nc2cc(OC)nc(OC)n2)cc1	38	-1	2	0	-10	1	GRK2 CP1=2;FAM quench CP1=98
CC(=O)Oc1ccc2c(=O)c(-c3ccccc3)coc2c1	38	-1	2	-1	-7	0	GRK2 CP1=1;FAM quench CP1=93
CC(=O)c1ccc(Cc2ccc(C(C)=O)s2)s1	.	-2	-25	0	.	4
COc1cnn(-c2ccc(C)cc2)c(=O)c1Br	30	-2	-3	0	-6	5	GRK2 CP1=0;FAM quench CP1=94
CCc1nc2ccc(C(=O)NCc3ccc(OC)cc3)cn2c1N(CCC(C)C)CCN(C)C	.	2	0	-1	.	0
CCCN1CCN(C(=O)CS(=O)(=O)Cc2nc(-c3cccc(OC)c3)oc2C)CC1	2	-3	3	-2	-5	1
OC(c1ccc(OCc2ccccc2)cc1)c1nnc(-c2ccccc2)o1 (stereo not given)	5	1	1	2	-9	-7	GRK2 CP1=-1;FAM quench CP1=98
COc1cc(NC2c3ncccc3C(=O)N2Cc2ccco2)cc(OC)c1OC (stereo not given)	0	3	0	0	-10	-4
C#CCOCCOCCOCCNc1nc(N2CCN(C(=O)CCCCCCCCCCNC(=O)Cn3cc(C[C@@H](C)O)nn3)CC2)nc(N2CCN(C(=O)CCCCCCCCCCNC(=O)[C@H](CCCCN)n3cc(CCCC(=O)O)nn3)CC2)n1	0	5	-1	-8	17	-52
OC[C@@H]1CN(CCN2CCOCC2)C[C@H](n2cnc3c(N4CCOCC4)ncnc32)O1	.	0	1	-2	.	11
O=C(NNC(=O)c1cc(-c2cccc(Br)c2)nc2ccccc12)c1csc(N2CCOCC2)n1	2	-3	4	0	-2	-10
Cc1ccccc1C(=O)NNC(=O)c1cccc([N+](=O)[O-])c1	60*	-5	-7	2	4	12	GRK2 CP1=-4;FAM quench CP1=101
C/C(=N\NC(=O)c1nnn(-c2nonc2N)c1CSc1ccc(C)cc1)c1cccnc1	.	2	2	-1	.	-3
Cn1c(CSCc2ccccc2)nnc1SCC(=O)Nc1nccs1	50*	-2	0	-2	-7	0	GRK2 CP1=-2;FAM quench CP1=96
Cc1ccc2nc(-c3ccco3)c(CC3CCCCC3)n2c1	.	-1	0	0	.	1
Oc1csc(Cc2nc(-c3ccc(-c4ccccc4)cc3)cs2)n1	0	3	0	1	1	10
SMILES	GRK2 inh	STEP inh	SUMO1 PPI mod	LMPTP block	Scp1 inh	DNMT1 inh	others
CCOCCCNC(=O)C1(O)c2cc(Br)ccc2NC(=O)N1c1ccc(OCC)cc1 (stereo not given)	61*	-2	0	-1	-7	12	GRK2 CP1=0;FAM quench CP1=102
CC1(C)CC(=O)C(C(C2=C(O)CC(C)(C)CC2=O)c2ccco2)C(=O)C1 (stereo not given)	94*	-2	4	-2	-4	5	GRK2 CP1=-1;FAM quench CP1=104
COc1ccc(S(=O)(=O)Nc2ccc3c(c2)n(C)c(=O)n3C)cc1	19	-4	2	1	-1	1	GRK2 CP1=1;FAM quench CP1=67
Cc1cc(C)c2c(c1)NC(C(=O)O)C1CC=CC21 (stereo not given)	93*	36	42*	43	72*	76*	GRK2 CP1=14;FAM quench CP1=101
COCCNc1ccc([N+](=O)[O-])cc1C(=O)Nc1cccc(C)n1	2	-1	-29	-1	-5	-2
CCOC(=O)C1CCCN(CCC(C)c2ccccc2)C1 (stereo not given)	78*	0	-4	1	-4	3	GRK2 CP1=2;FAM quench CP1=102
CCC(=O)Nc1nnc(SCC(=O)Nc2ccc3c(c2)OCO3)s1	0	-2	3	0	-3	1
Cc1oc(C(=O)O)cc1COc1ccc2c3c(c(=O)oc2c1C)CCC3	73*	4	11	2	37	22	GRK2 CP1=7;FAM quench CP1=105
CC(=NNC(=S)N1CC2CCC(CC2)C1)c1ccncn1	.	5	-13	-2	-5	-16
CC(C)Cc1nc(SCC(=O)N2CCCCC2)c2c(=O)n(C)c(=O)n(C)c2n1	1	1	1	0	-5	1
C=CCOc1ccc(C2C(C(=O)c3ccco3)=C(O)C(=O)N2c2nnc(C)s2)cc1 (stereo not given)	73*	-5	-19	5	2	12	GRK2 CP1=2;FAM quench CP1=104
Cc1nn(-c2ccccc2)c(C)c1/C=N/n1c(-c2ccncc2)n[nH]c1=S	0	4	5	2	1	4
Cc1c(NC(=O)C(C)OC(=O)c2cccc(S(=O)(=O)N3CCOCC3)c2)c(=O)n(-c2ccccc2)n1C (stereo not given)	76*	.	.	.	-2	.	GRK2 CP1=2;FAM quench CP1=99
O=C(Cn1c2ccccc2c(=O)c2ccccc21)Nc1ccccc1F	1	-2	2	25	-7	12
CCCCN=CC1=C(O)CC(c2ccccc2)CC1=O (stereo not given)	0	8	0	-2	4	0

Screening results as filed in PubChem BioAssay.
